Consider 3 compounds from ChEMBL document CHEMBL5257059, “Pyridine-Based 1,2,4-Triazolo-Tethered Indole Conjugates Potentially Affecting TNKS and PI3K in Colorectal Cancer” (ACS Med Chem Lett, 2023).

For assay [1], the system named is HT-29. The experiment in a line: Inhibition of AXIN-1 protein expression in human HT-29 cells at 4 uM incubated for 72 hrs by Western blot analysis. It counts as functional, cell-based. On the technique in general: A western blot detects proteins with antibodies after separation by electrophoresis.
For assay [2], the system named is HT-29. The assay is described as follows: Induction of apoptosis in human HT29 cells assessed as increase in early apoptotic cells at 4 uM incubated for 24 hrs by annexin V/PI staining based flow cytometry analysis. Format: functional, cell-based. In short, it runs like this:
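Annexin/PI double staining of HT-29 cells after 24 h exposure at 1, 2 or 4 μM. Flow cytometry gated early apoptotic, late apoptotic and necrotic populations, reported as % of cells. Comparison to untreated control used two-way ANOVA followed by Tukey's post hoc analysis.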
On the technique in general: A flow cytometer gives signals particle by particle.

Assay [3] concerns HT-29. The assay is described as follows: Inhibition of TAB-182 protein expression in human HT-29 cells at 4 uM incubated for 72 hrs by Western blot analysis. Format: functional, cell-based.
In assay [4] the test system is HT-29. The assay is described as follows: Induction of mitochondrial ROS generation in human HT-29 cells at 4 uM by MitoSOX red dye based flow cytometry analysis. Format: functional, cell-based. In short, it runs like this:
(§1)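 Mitochondrial superoxide in HT-29 cells was read with the mitochondria-localizing MitoSOX Red probe after treatment at 1, 2 or 4 μM. Flow cytometry histograms were acquired on 10,000 cells, and results were expressed as mean fluorescence intensity. Versus control, significance was tested by one-way ANOVA with Tukey's post hoc test.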

The test system of assay [5] is HT-29. The assay is described as follows: Inhibition of APC protein expression in human HT-29 cells at 4 uM incubated for 72 hrs by Western blot analysis. It counts as functional, cell-based.
In assay [6] the test system is HT-29. The assay is described as follows: Induction of mitochondrial damage in human HT-29 cells assessed as increase in monomer formation at 4 uM incubated for 24 hrs by JC-1 staining based flow cytometry analysis. Format: functional, cell-based. In short, it runs like this: (§2)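 HT-29 cells exposed 24 h to test agent at 1, 2 or 4 μM, then stained with JC-1. Flow cytometry scored the % of cells in JC-1 aggregate versus monomer populations. Treated groups were compared with untreated control by two-way ANOVA with Tukey's post hoc test.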

Assay [7] has as its system HT-29. The experiment in a line: Inhibition of pan-AKT protein expression in human HT-29 cells at 4 uM incubated for 72 hrs by Western blot analysis. Format: functional, cell-based.
In assay [8] the test system is HT-29. The assay is described as follows: Inhibition of phosphorylated PI3K-p85 protein expression in human HT-29 cells at 4 uM incubated for 72 hrs by Western blot analysis. It counts as functional, cell-based.
The subject of assay [9] is HT-29. The experiment in a line: Induction of ROS generation in human HT-29 cells at 4 uM by CM-H2DCFDA fluorescent probe based flow cytometry analysis (reference value: 0.528%). It counts as functional.
In assay [10] the test system is HT-29. The assay is described as follows: Induction of cell cycle arrest in human HT-29 cells assessed as accumulation of cells at subG1 phase at 4 uM incubated for 24 hrs by RNase/PI staining based flow cytometry analysis (reference value: 1.798%). Format: functional.
Assay [11] deals with HT-29. The assay is described as follows: Inhibition of GSK-3beta protein expression in human HT-29 cells at 4 uM incubated for 72 hrs by Western blot analysis. Format: functional, cell-based.
Assay [12] concerns HT-29. The experiment in a line: Inhibition of phosphorylated PI3K-p85 protein expression in human HT-29 cells at 2 uM incubated for 72 hrs by Western blot analysis. It counts as functional, cell-based.
Assay [13] relates to HT-29. The experiment in a line: Inhibition of GSK-3beta protein expression in human HT-29 cells at 2 uM incubated for 72 hrs by Western blot analysis. It counts as functional, cell-based.
The subject of assay [14] is HT-29. The assay is described as follows: Induction of ROS generation in human HT-29 cells at 2 uM by CM-H2DCFDA fluorescent probe based flow cytometry analysis (reference value: 0.528%). Format: functional.
For assay [15], the target named is Phosphatidylinositol 3-kinase regulatory subunit alpha (Homo sapiens) (UniProt P27986). The assay is described as follows: Inhibition of PI3K-P85 phosphorylation in human HT-29 cells at 2 uM incubated for 72 hrs by Western blot analysis. It counts as cell-based.
Sequence of Phosphatidylinositol 3-kinase regulatory subunit alpha (Homo sapiens) (P27986 whole entry): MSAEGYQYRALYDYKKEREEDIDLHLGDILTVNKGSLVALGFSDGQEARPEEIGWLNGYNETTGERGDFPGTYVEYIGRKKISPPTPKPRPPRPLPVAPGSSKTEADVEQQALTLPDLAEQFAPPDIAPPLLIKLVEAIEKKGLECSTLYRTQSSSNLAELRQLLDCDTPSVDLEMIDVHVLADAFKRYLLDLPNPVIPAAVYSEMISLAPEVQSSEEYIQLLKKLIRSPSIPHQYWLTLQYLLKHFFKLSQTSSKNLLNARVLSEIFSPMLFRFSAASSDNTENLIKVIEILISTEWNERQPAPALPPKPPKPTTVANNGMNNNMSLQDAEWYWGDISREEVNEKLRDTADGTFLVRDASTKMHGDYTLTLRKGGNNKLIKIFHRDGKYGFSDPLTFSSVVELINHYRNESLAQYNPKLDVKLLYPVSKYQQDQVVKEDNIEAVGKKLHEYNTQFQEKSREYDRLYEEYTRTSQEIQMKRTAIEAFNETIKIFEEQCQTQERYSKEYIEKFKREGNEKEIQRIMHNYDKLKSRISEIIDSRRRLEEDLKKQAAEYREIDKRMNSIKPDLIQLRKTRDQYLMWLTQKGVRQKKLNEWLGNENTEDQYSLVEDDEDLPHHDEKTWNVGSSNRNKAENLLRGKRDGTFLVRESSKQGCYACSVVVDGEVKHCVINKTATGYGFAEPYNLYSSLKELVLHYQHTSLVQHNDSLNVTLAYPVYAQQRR
Assay [16] deals with HT-29. The assay is described as follows: Downregulation of beta-catenin protein expression in human HT-29 cells at 2 uM by immunostaining based confocal microscopic analysis. It counts as functional, cell-based.
For assay [17], the system named is HT-29. The assay is described as follows: Inhibition of phosphorylated GSK-3beta protein expression in human HT-29 cells at 2 uM incubated for 72 hrs by Western blot analysis. It counts as functional, cell-based.
In assay [18] the test system is HT-29. The experiment in a line: Induction of mitochondrial ROS generation in human HT-29 cells at 2 uM by MitoSOX red dye based flow cytometry analysis. Format: functional, cell-based. In short, it runs like this: as §1
For assay [19], the system named is HT-29. The experiment in a line: Induction of cell cycle arrest in human HT-29 cells assessed as accumulation of cells at subG1 phase at 2 uM incubated for 24 hrs by RNase/PI staining based flow cytometry analysis (reference value: 1.798%). It counts as functional.
In assay [20] the target is 182 kDa tankyrase-1-binding protein (Homo sapiens) (UniProt Q9C0C2). The experiment in a line: Inhibition of TAB-182 phosphorylation in human HT-29 cells at 2 uM incubated for 72 hrs by Western blot analysis. Format: cell-based.
Sequence of 182 kDa tankyrase-1-binding protein (Homo sapiens) (Q9C0C2 whole entry): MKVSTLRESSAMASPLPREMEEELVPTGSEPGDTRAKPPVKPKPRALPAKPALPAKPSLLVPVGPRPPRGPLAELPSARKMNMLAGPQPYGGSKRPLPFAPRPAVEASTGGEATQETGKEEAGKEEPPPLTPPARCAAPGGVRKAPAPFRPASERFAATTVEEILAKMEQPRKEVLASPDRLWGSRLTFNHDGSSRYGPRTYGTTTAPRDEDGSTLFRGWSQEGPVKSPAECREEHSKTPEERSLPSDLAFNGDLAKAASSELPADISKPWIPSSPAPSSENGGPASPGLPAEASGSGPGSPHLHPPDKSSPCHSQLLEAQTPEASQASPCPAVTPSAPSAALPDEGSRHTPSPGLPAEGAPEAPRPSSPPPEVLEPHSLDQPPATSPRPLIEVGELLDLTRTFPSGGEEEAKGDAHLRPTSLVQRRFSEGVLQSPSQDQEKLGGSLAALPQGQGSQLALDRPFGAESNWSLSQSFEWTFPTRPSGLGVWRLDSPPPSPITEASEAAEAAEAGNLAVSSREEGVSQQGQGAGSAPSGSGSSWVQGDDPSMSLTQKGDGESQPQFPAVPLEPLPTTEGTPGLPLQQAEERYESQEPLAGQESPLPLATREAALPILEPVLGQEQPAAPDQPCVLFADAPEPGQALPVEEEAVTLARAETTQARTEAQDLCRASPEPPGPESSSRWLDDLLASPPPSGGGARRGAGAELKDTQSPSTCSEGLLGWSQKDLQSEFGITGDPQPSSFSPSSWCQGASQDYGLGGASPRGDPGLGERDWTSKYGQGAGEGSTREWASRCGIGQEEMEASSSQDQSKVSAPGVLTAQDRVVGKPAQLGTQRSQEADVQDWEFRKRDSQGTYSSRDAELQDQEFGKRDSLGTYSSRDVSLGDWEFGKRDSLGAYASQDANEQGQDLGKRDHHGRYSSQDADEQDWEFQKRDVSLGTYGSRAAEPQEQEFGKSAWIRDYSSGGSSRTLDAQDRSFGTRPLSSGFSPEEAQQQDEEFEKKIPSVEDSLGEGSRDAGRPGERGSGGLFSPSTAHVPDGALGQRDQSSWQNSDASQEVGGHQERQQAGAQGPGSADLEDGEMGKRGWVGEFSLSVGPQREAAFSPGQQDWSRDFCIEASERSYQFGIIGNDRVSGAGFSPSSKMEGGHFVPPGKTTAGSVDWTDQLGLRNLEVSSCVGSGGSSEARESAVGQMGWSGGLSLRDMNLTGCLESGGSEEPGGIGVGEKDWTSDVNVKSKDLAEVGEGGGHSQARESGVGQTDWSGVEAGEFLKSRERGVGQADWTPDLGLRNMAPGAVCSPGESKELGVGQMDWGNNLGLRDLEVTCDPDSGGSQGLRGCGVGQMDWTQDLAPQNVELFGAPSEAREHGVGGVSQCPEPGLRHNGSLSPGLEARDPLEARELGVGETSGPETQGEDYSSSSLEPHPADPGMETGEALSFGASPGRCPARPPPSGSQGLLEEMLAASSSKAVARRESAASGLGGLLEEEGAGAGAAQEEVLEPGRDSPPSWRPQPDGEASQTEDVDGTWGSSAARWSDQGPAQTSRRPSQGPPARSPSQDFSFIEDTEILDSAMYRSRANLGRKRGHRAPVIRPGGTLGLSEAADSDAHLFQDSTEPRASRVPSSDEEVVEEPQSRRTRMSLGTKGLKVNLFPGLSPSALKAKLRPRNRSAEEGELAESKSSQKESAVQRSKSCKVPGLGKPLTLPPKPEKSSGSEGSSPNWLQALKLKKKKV
Assay [21] concerns HT-29. The experiment in a line: Inhibition of PI3K-p85 protein expression in human HT-29 cells at 2 uM incubated for 72 hrs by Western blot analysis. Format: functional, cell-based.
Assay [22] relates to HT-29. The assay is described as follows: Inhibition of beta-actin protein expression in human HT-29 cells at 2 uM incubated for 72 hrs by Western blot analysis. It counts as functional, cell-based.
In assay [23] the test system is HT-29. The assay is described as follows: Induction of cell cycle arrest in human HT-29 cells assessed as accumulation of cells at S phase at 1 uM incubated for 24 hrs by RNase/PI staining based flow cytometry analysis (reference value: 17.934 %). Format: functional.
The subject of assay [24] is HT-29. The experiment in a line: Induction of mitochondrial damage in human HT-29 cells assessed as increase in monomer formation at 1 uM incubated for 24 hrs by JC-1 staining based flow cytometry analysis. Format: functional, cell-based. In short, it runs like this: as §2
Assay [25] deals with HT-29. The assay is described as follows: Inhibition of beta-catenin protein expression in human HT-29 cells at 1 uM incubated for 72 hrs by Western blot analysis. It counts as functional, cell-based.
Assay [26] concerns HT-29. The experiment in a line: Inhibition of AXIN-1 protein expression in human HT-29 cells at 1 uM incubated for 72 hrs by Western blot analysis. It counts as functional, cell-based.
Assay [27] has as its target Glycogen synthase kinase-3 beta (Homo sapiens) (UniProt P49841). The assay is described as follows: Inhibition of GSK3beta phosphorylation in human HT-29 cells at 1 uM incubated for 72 hrs by Western blot analysis. It counts as cell-based.
Assay [28] addresses Phosphatidylinositol 3-kinase regulatory subunit alpha (Homo sapiens) (UniProt P27986). The assay is described as follows: Inhibition of PI3K-P85 phosphorylation in human HT-29 cells at 1 uM incubated for 72 hrs by Western blot analysis. It counts as cell-based.
In assay [29] the test system is HT-29. The assay is described as follows: Downregulation of beta-catenin protein expression in human HT-29 cells at 1 uM by immunostaining based confocal microscopic analysis. It counts as functional, cell-based.
The test system of assay [30] is HT-29. The experiment in a line: Inhibition of AXIN-2 protein expression in human HT-29 cells at 1 uM incubated for 72 hrs by Western blot analysis. It counts as functional, cell-based.
Assay [31] concerns HT-29. The assay is described as follows: Induction of ROS generation in human HT-29 cells at 1 uM by CM-H2DCFDA fluorescent probe based flow cytometry analysis (reference value: 0.528%). Format: functional.
Assay [32] concerns HT-29. The assay is described as follows: Induction of cell cycle arrest in human HT-29 cells assessed as accumulation of cells at G2/M phase at 1 uM incubated for 24 hrs by RNase/PI staining based flow cytometry analysis (reference value: 23.695 %). Format: functional.
In assay [33] the test system is HT-29. The assay is described as follows: Induction of cell cycle arrest in human HT-29 cells assessed as accumulation of cells at subG1 phase at 1 uM incubated for 24 hrs by RNase/PI staining based flow cytometry analysis (reference value: 1.798%). Format: functional.
Assay [34] concerns the target 182 kDa tankyrase-1-binding protein (Homo sapiens) (UniProt Q9C0C2). The assay is described as follows: Inhibition of TAB-182 phosphorylation in human HT-29 cells at 1 uM incubated for 72 hrs by Western blot analysis. It counts as cell-based.
Assay [35] deals with HT-29. The assay is described as follows: Inhibition of AKT protein expression in human HT-29 cells at 1 uM incubated for 72 hrs by Western blot analysis. It counts as functional, cell-based.
Assay [36] relates to HT-29. The assay is described as follows: Downregulation of TAB-182 protein expression in human HT-29 cells at 1 uM by immunostaining based confocal microscopic analysis. Format: functional, cell-based.

Activity calls are given as the source filed them. The rule behind the calls is not given here.

Sequence of Glycogen synthase kinase-3 beta (Homo sapiens) (P49841 whole entry, looked up): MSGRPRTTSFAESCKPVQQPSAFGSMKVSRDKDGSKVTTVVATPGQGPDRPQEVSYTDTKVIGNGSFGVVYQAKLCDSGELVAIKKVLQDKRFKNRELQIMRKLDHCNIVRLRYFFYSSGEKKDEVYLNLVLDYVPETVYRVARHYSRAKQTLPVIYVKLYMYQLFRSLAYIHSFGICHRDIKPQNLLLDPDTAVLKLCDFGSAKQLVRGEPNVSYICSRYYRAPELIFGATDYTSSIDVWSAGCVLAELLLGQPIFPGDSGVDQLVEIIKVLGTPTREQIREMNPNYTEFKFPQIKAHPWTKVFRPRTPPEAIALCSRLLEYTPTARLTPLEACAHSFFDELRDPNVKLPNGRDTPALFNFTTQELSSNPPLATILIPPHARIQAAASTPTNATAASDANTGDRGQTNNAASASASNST

As for `COc1cccc(-n2c(SCCc3c[nH]c4ccccc34)nnc2-c2ccncc2)c1`, the inhibition result in assay [1], in assay [3], in assay [5], in assay [7], in [8] and in assay [11] was “Active” throughout. The result in [2], in [4] and in assay [6] was Active. For the same compound, the Activity in assay [9] stood at 2.467%; in assay [10], 2.668%.
`Fc1ccccc1-n1c(SCCc2c[nH]c3ccccc23)nnc1-c1ccncc1`: the inhibition result in assay [12], in [13], in assay [15], in assay [17], in [20] and in assay [21] was “Active” each time. Also, the inhibition result in assay [22] was “Active”. Moreover, the Activity in assay [14] is reported as 1.526%; in assay [19], 0.854%. The result in assay [16] and in assay [18] was Active.
`COc1ccc(-n2c(SCCc3c[nH]c4ccccc34)nnc2-c2ccncc2)cc1`: the Activity in assay [23] was 9.899%; in assay [31] it was 15.334%; in assay [32], 22.841%; in assay [33] it was 1.225%. For the same compound, the outcome in assay [24], in [29] and in [36] was Active. Moreover, the inhibition entry in assay [25], in [26], in assay [27], in assay [28], in [30] and in assay [34] was “Active” each time. The inhibition entry in assay [35] was “Active”.
